Assay results reported in PubChem BioAssay AID686992 (Broad Institute, 2013).
Among all 260,000 compounds or so, about 960 (0.37%) were called active.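 How the source made its calls: active means mean E-selectin-positive cell signal at least 10% of the positive control, reached in at least 60% of replicates, without over 20% cell loss; inconclusive means no rule given, readout overlaps actives, possibly toxicity-flagged; inactive means the rest, including those meeting only one limit.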 What follows is part of a selection rich in actives, with near analogues and random picks from the rest.

Each compound was assayed against E-selectin (Homo sapiens) (UniProt P16581) (assay: E-selectin induction in HUVECs, primary screen, imaging, HUVEC, immunofluorescence imaging, single point (AID 686992;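 further: signal is the percent of cells scored E-selectin positive by PE staining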)). Conditions: at 7.58 µM, hits give high values, normalized: neutral wells 0, TNF-alpha wells 100.
E-selectin (Homo sapiens), sequence (P16581 whole entry, looked up): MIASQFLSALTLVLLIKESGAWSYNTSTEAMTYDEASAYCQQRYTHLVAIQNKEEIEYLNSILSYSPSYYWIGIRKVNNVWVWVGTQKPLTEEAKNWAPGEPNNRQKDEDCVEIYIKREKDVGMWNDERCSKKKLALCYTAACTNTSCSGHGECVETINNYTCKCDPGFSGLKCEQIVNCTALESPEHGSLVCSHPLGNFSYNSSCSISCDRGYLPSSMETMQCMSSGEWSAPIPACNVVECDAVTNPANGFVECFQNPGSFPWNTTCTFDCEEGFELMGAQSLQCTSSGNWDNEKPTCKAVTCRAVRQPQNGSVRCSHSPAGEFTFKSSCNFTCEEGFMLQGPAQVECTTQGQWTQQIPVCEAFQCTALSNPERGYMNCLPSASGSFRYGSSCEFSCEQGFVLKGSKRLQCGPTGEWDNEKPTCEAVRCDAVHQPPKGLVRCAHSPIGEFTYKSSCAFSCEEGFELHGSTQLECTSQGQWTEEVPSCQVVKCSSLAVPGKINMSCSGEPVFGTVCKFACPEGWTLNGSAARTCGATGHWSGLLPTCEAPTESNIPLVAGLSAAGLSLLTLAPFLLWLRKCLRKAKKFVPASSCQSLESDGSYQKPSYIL
How it was run: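 System: HUVEC, human umbilical vein endothelial cells; quantity: 3,000 cells/well; buffer or medium: EGM-2 medium, gelatin-coated wells; dosing: single-point compound dose; detection: immunofluorescence imaging; evaluation: % PE-positive cells; benchmarks: TNF-alpha, DMSO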

| SMILES | activation |
| --- | --- |
| Cc1nc(-c2ccc(F)cc2)c(CC(=O)Nc2cc(S(=O)(=O)N3CCCCC3)ccc2C)s1 | -1.09% (inactive) |
| CCCN1C[C@@H](C)[C@@H](OC)CN(C)C(=O)c2cc(NC(=O)CC(F)(F)F)ccc2OC[C@H]1C | 0.11% (inactive) |
| O=C(Cc1ccc(-n2c(=O)c3sccc3n(Cc3ccc(F)cc3)c2=O)cc1)NCc1ccco1 | 159% (active) |
| COc1ccc2sc(-c3ccc(N(C)C)cc3)c(C#CCO)c2c1 | 0.712% (inactive) |
| CCOC(=O)C(=Cc1ccccc1)C(=O)c1ccccc1 | -0.023% (inactive) |
| COc1ccc(C(C)(O)c2nc(-c3cc(F)cc(F)c3)cs2)cc1 (stereo unspecified) | 0.357% (inactive) |
| C[C@H](CO)N1C[C@H](C)[C@@H](CN(C)Cc2ccc(C(F)(F)F)cc2)Oc2ccc(NC(=O)CCN3CCOCC3)cc2C1=O | 3.76% (inactive) |
| CC1COc2ccccc2N1S(=O)(=O)c1ccccc1 (stereo unspecified) | 0.485% (inactive) |
| CCc1ccc(N2CC(C(=O)Nc3ccc(S(=O)(=O)Nc4nccs4)cc3)CC2=O)cc1 (stereo unspecified) | 0.004% (inactive) |
| O=C(c1ccccc1)N1C[C@@H]2[C@H](c3ccccc31)[C@@H](CO)N2Cc1cc(F)ccc1F | 0.162% (inactive) |
| CC1(C)OC(=O)C2=C(C[C@@H](C3CCCC3)O[C@@H]2c2ccc(Cl)cc2)O1 | -0.0095% (inactive) |
| CC(=O)OCC1(O)CC23CCC4c5ccoc5CCC4(C)C2CCC1C3 (stereo unspecified) | 0.708% (inactive) |
| CCC(=O)Nc1ccc2c(c1)OC[C@H](C)N(CC1CCOCC1)C[C@@H](C)[C@@H](OC)CN(C)C2=O | 0.195% (inactive) |
| Cc1ccc(Nc2nc(Cl)c(C=O)s2)cc1 | 48.9% (active) |
| O=C(CN1CCOCC1)NC[C@@H]1N[C@@H](CO)[C@@H]1c1ccc(-c2ccccc2)cc1 | 0.253% (inactive) |
| COc1ccc(C2c3[nH]c4ccccc4c3C[C@H]3C(=O)N(CC(C)C)CC(=O)N23)c(OC)c1 (stereo partly specified) | 61.1% (active) |
| C[C@H]1CN([C@@H](C)CO)C(=O)Cc2cc(NC(=O)CCC(F)(F)F)ccc2O[C@H]1CN(C)C(=O)NC1CCCCC1 | 0.0445% (inactive) |
| COc1ccc(S(=O)(=O)N(C)C[C@@H]2Oc3ccc(NC(=O)Nc4c(C)noc4C)cc3C(=O)N([C@H](C)CO)C[C@@H]2C)cc1 | -0.053% (inactive) |
| COC(=O)C[C@@H]1CC[C@H]2[C@H](COc3ccc(NC(=O)c4ccccc4F)cc3C(=O)N2C)O1 | 0.0145% (inactive) |
| CCCCSCCCNC(=O)C1CCC(CNS(=O)(=O)c2ccc(NC(C)=O)cc2)CC1 (stereo unspecified) | 58.2% (active) |
| CC1CC(=O)Nc2ccccc2N1C(=O)COc1ccc2cc(Br)ccc2c1 (stereo unspecified) | 0.0775% (inactive) |
| C[C@H](CO)N1C[C@H](C)[C@H](CN(C)C(=O)Nc2ccc(F)cc2)Oc2c(NC(=O)c3cnccn3)cccc2C1=O | 0.893% (inactive) |
| CSc1ccc(CN2CCC2(C)C(=O)NCc2ccccc2Br)cc1 (stereo unspecified) | -0.129% (inactive) |
| C[C@H]1CN([C@@H](C)CO)C(=O)c2cccc(NC(=O)c3cnccn3)c2O[C@@H]1CN(C)Cc1ccc(Oc2ccccc2)cc1 | 0.0435% (inactive) |
| COc1ccc(NC(=O)Nc2ccc3c(c2)C(=O)N([C@@H](C)CO)C[C@H](C)[C@@H](CN(C)S(=O)(=O)c2ccc(Cl)cc2)O3)cc1 | 8.29% (inactive) |
| CO[C@H]1CN(C)C(=O)c2cc(NC(=O)c3cc(C)on3)ccc2OC[C@@H](C)N(C(C)=O)C[C@H]1C | -0.127% (inactive) |

| SMILES | activation |
| --- | --- |
| Cc1noc(C)c1NC(=O)Nc1ccc2c(c1)C(=O)N([C@@H](C)CO)C[C@H](C)[C@H](CN(C)S(=O)(=O)c1ccc(Cl)cc1)O2 | -0.247% (inactive) |
| Cc1[nH]nc2c1C(c1ccc(Br)cc1)NC2=O (stereo unspecified) | -0.228% (inactive) |
| C[C@H]1CN([C@@H](C)CO)C(=O)c2cc(Br)cnc2O[C@H]1CN(C)Cc1cccc(F)c1 | 87.1% (active) |
| Cc1ccc(CSc2nc(-c3ccccc3)c(C#N)c(=O)[nH]2)cc1 | 2.35% (inactive) |
| Cc1cccc(NS(=O)(=O)c2cccc(C(=O)NNC(=O)c3ccccc3O)c2)c1 | -0.07% (inactive) |
| Cc1cc(C)n2c(Nc3c(C)cccc3C)c(CCc3ccccc3)nc2n1 | 0.0345% (inactive) |
| COc1ccc2c3c([nH]c2c1)[C@@H](CO)N(C)CC31CCN(S(=O)(=O)c2ccc(C)cc2)CC1 | -0.271% (inactive) |
| CCNS(=O)(=O)c1ccc(CCC(=O)N2CCN(c3ccc(OC)cc3)CC2)cc1 | 31.3% (active) |
| C[C@@H]1CN([C@H](C)CO)C(=O)c2cccc(NC(=O)Nc3cccc4ccccc34)c2O[C@@H]1CN(C)C(=O)Nc1cccc2ccccc12 | -0.224% (inactive) |
| Cc1noc(C)c1NC(=O)Nc1ccc2c(c1)CC(=O)N([C@@H](C)CO)C[C@@H](C)[C@@H](CN(C)Cc1ccc(Cl)c(Cl)c1)O2 | 449% (active) |
| C[C@H](CO)N1C[C@H](C)[C@H](CN(C)Cc2ccc(C(=O)O)cc2)Oc2ccc(NC(=O)NC3CCCCC3)cc2C1=O | 1.59% (inactive) |
| Cc1ccccc1NC(=O)c1cc(S(=O)(=O)Nc2cccc(C(=O)O)c2)ccc1Cl | 65.6% (active) |
| CCCCCCNC(=O)O[C@H]1CN(C(=O)OC(C)C)N(C(=O)OC(C)C)[C@@H]2CN(S(=O)(=O)c3ccc(C)cc3)C[C@]12O | 0.079% (inactive) |
| C[C@H]1CN([C@@H](C)CO)C(=O)Cc2cc(NC(=O)Nc3ccc(F)cc3)ccc2O[C@H]1CN(C)C(=O)Nc1ccc(C(F)(F)F)cc1 | 29.7% (active) |
| Cc1ccc(Nc2nc(-c3sc(NC(=O)c4ccccc4)nc3C)cs2)cc1 | 0.138% (inactive) |
| CCCNC(=O)c1cc2c(c(-c3cccc(-c4ccc(C#N)cc4)c3)n1)[C@@H](CCO)N(C(=O)CC)C2 | 1.79% (inactive) |
| Cc1noc(C)c1NC(=O)Nc1ccc2c(c1)CC(=O)N([C@H](C)CO)C[C@@H](C)[C@@H](CN(C)Cc1ccc(C(F)(F)F)cc1)O2 | -0.087% (inactive) |
| CN1C(=O)c2cc(NC(=O)C3CCOCC3)ccc2OC[C@@H]2O[C@H](CC(=O)NCc3ccccc3F)CC[C@H]21 | 99.5% (active) |
| Cc1c(CC(=O)NCC(=O)NCC(=O)O)c(=O)oc2cc3oc4c(c3cc12)CCCC4 | 44.8% (active) |
| CN1C(=O)C(Br)(Br)CC1c1cccnc1 (stereo unspecified) | 0.457% (inactive) |
| C[C@H](CO)N1C[C@H](C)[C@@H](CN(C)S(=O)(=O)c2ccc([N+](=O)[O-])cc2)OCc2ccccc2-c2c(n(C)c3ccccc23)C1=O | 0.251% (inactive) |
| C[C@H]1CN([C@@H](C)CO)C(=O)c2cccc(NC(=O)Nc3ccc(C(F)(F)F)cc3)c2O[C@H]1CN(C)C(=O)NC1CCCCC1 | -0.0925% (inactive) |
| O=C(C[C@@H]1C[C@H]2c3cc(NC(=O)NC4CCCC4)ccc3O[C@H]2[C@@H](CO)O1)NC1CCCCC1 | 0.37% (inactive) |
| CCOC(=O)[C@]12CCC=C1N(Cc1ccco1)C(=O)[C@H](CC(=O)NCc1cccc(C(F)(F)F)c1)C2 | -0.145% (inactive) |
| COc1ccc(NC(=O)N(C)C[C@@H]2OCCCC[C@@H](C)Oc3ccc(NS(C)(=O)=O)cc3C(=O)N([C@@H](C)CO)C[C@H]2C)cc1 | 0.098% (inactive) |
| COC(=O)C[C@H]1CC[C@H]2[C@@H](COc3ccc(NC(=O)Nc4cccc(F)c4)cc3C(=O)N2C)O1 | -0.114% (inactive) |

| SMILES | activation |
| --- | --- |
| CSc1ncccc1C(=O)N1CCCC(Nc2ccc(F)c(F)c2)C1 (stereo unspecified) | -0.156% (inactive) |
| Cc1ccccc1-c1csc(C(O)c2cccc(Cl)c2)n1 (stereo unspecified) | 0.0645% (inactive) |
| CC1(C(=O)Nc2cccc3c2CCCC3)CCN1C(=O)C1(c2ccccc2)CC1 (stereo unspecified) | 0.283% (inactive) |
| O=C(NC[C@H]1[C@@H](c2ccccc2)[C@H](CO)N1CC1CC1)c1cccnc1 | 0.036% (inactive) |
| COc1ccc(C(C)(O)c2nc(-c3ccc(C)c(C)c3)cs2)cc1 (stereo unspecified) | -0.298% (inactive) |
| COc1ccccc1CCn1cnc(-c2ccccc2)c1C(C)C | -0.038% (inactive) |
| CC(C)NC(=O)N(C)C[C@@H]1Oc2c(NC(=O)c3cnccn3)cccc2C(=O)N([C@@H](C)CO)C[C@@H]1C | 88.4% (active) |
| CCC(=O)Nc1ccc2c(c1)C(=O)N(C)[C@@H]1CC[C@@H](CC(=O)NCCN3CCCCC3)O[C@@H]1CO2 | -0.0795% (inactive) |
| COc1ccc(-c2ccccc2C2Cc3nnccc3CN2C(=O)Nc2ccccc2)cc1 (stereo unspecified) | -0.134% (inactive) |
| O=S1(=O)CCN(C2CCCCCCCCCCC2)CC1 | -0.851% (inactive) |
| Cc1nc(N2CCN(c3ccccn3)CC2)c2c(C)c(C(=O)Nc3ccc(F)cc3)sc2n1 | 86% (active) |
| COc1ccc(OC)c(C(O)c2ncc(-c3cccc(C(F)(F)F)c3)[nH]2)c1 (stereo unspecified) | -0.085% (inactive) |
| NC1=NC2(CCCCC2)N(c2ccc(F)cc2F)C(N)=N1 | 522% (active) |
| CNC(=O)C1CN(C(=O)c2cccc(S(=O)(=O)N3CCc4ccccc43)c2)c2ccccc2O1 (stereo unspecified) | -0.207% (inactive) |
| COc1ccc(CCCNC(=O)C2Cc3c(-c4cccc(C(N)=O)c4)ccnc3O2)cc1 (stereo unspecified) | 0.751% (inactive) |
| CC(C)C[C@H]1CN([C@@H](Cc2ccccc2)CN2CCC[C@@H]2CN2C(=O)C(=O)NC[C@@H]2Cc2ccc(O)cc2)C(=O)C(=O)N1CCc1ccccc1 | 9.99% (inactive) |
| O=C(NC(=S)Nc1ncccn1)c1ccccc1Br | -0.09% (inactive) |
| O=Cc1cn(Cc2ccccc2)nc1-c1cccnc1 | 2.7% (inactive) |
| CCCCCCCNC(=O)C1(CC2CC(c3cccc(Br)c3)=NO2)CCN(C(=O)c2cc(OCC)c(OCC)c(OCC)c2)CC1 (stereo unspecified) | 0.076% (inactive) |
| COc1ccc(S(=O)(=O)N(C)C[C@H]2Oc3ccc(NC(=O)Nc4c(C)noc4C)cc3C(=O)N([C@@H](C)CO)C[C@@H]2C)cc1 | 43.2% (active) |
| CC1=C(C(=O)N2CCOCC2)CC(CC(=O)NCc2ccco2)C(=O)N1Cc1ccc(F)cc1 (stereo unspecified) | 8.96% (inactive) |
| C[C@H]1CN([C@@H](C)CO)C(=O)c2cccc(NS(=O)(=O)c3cn(C)cn3)c2O[C@H]1CN(C)C(=O)Nc1ccc2c(c1)OCO2 | -9.5% (inactive) |
| COc1ccc(-c2nn(-c3ccccc3)cc2/C=N/Nc2ccccn2)cc1OC | -1.26% (inactive) |
| CC(C)NC(=O)N(C)C[C@H]1Oc2ccc(NC(=O)CCC(F)(F)F)cc2CC(=O)N([C@@H](C)CO)C[C@@H]1C | 50.4% (active) |
